Experiment [1] has as its system 2008. Briefly: Upregulation of thymidylate synthase total protein level in human 2008 cells at 5 uM after 48 hrs by Western blotting analysis. It is filed as functional, cell-based. Background: A western blot detects proteins with antibodies after separation by electrophoresis.
Experiment [2] in a line: Upregulation of thymidylate synthase total protein level in 13-fold cisplatin-resistant human C13 cells at 5 uM after 48 hrs by Western blotting analysis. It is filed as functional, cell-based.
Experiment [3] addresses Thymidylate synthase (Homo sapiens) (UniProt P04818). Briefly: Inhibition of human thymidylate synthase using dUMP as substrate at 50 uM after 1 hr by UV-vis spectrophotometric analysis in presence of mTHF relative to control. In a few lines:
(§1)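 Purified hTS, concentration by UV-vis (ε280 = 89 000 M−1 cm−1), preincubated 1 h with peptide in phosphate buffer pH 6.9 at 25 °C. Reaction in 50 mM TES pH 7.4 with 25 mM MgCl2, 6.5 mM HCHO, 1 mM EDTA, 75 mM βME, 0.6 mM dUMP, 0.15 mM mTHF. A340 followed 3 min. I% versus enzyme-alone control, mean ± SEM, n = 3.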

For experiment [4] the target is unchanged. Nature of the experiment: Inhibition of human thymidylate synthase using dUMP as substrate at 75 uM after 1 hr by UV-vis spectrophotometric analysis in presence of mTHF relative to control. An outline of the steps: as §1
In experiment [5] the test system is 2008. Briefly: Cytotoxicity against human 2008 cells assessed as cell survival at 10 uM after 72 hrs by crystal violet staining-based spectrophotometric analysis relative to control. As to conditions: Homo sapiens, 2008, 72 h, read-out: Survival.
The next experiment has as its system A2780. Briefly: Cytotoxicity against human A2780 cells assessed as cell survival at 10 uM after 72 hrs by crystal violet staining-based spectrophotometric analysis relative to control. The following applies: A2780, 72 h, read-out: Survival.
A short description of experiment [6]: Cytotoxicity against 13-fold cisplatin-resistant human C13 cells cell survival at 10 uM after 72 hrs by crystal violet staining-based spectrophotometric analysis relative to control. The following applies: C13, 72 h, read-out: Survival.
A short description of experiment [7]: Cytotoxicity against 10-fold cisplatin-resistant human A2780C/P cells cell survival at 10 uM after 72 hrs by crystal violet staining-based spectrophotometric analysis relative to control. The following applies: A2780cisR, read-out: Survival.

Active and inactive are the calls of the source. The rule behind the calls is not given here. Non-standard residues stand in square brackets, D forms with d. Residues, ends and D or L forms follow the SMILES beside them. A value given as a limit tells only on which side of the number the result lay.

Thymidylate synthase (Homo sapiens), sequence (P04818 2-313 limits assumed): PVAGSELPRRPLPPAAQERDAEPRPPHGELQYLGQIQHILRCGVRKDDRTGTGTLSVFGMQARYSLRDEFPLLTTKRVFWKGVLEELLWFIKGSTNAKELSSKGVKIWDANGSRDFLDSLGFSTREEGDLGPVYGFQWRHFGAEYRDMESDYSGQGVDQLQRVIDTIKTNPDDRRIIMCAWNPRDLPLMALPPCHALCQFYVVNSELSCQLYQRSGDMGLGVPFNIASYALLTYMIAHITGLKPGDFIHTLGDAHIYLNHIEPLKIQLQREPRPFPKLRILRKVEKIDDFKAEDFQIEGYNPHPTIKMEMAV

Consider `O=c1[nH]cc(F)c(=O)[nH]1`, for which the outcome (with 2008 [1]; in experiment [2]) was Active.

Usually inhibition stands for how much of the control response was suppressed. Take H-LSCQLYAR-OH: the inhibition in experiment [3] was 60%. Regarding H-CQLYQ-OH, in experiment [4], the inhibition was 52%. With H-LSCQLYQ-OH, in experiment [4], the inhibition is 56%. Still for that read-out and setting: the figure for `CC(C)C[C@H](N)C(=O)N[C@@H](CO)C(=O)N[C@@H](CS)C(=O)N[C@@H](CCC(N)=O)C(=O)O` (H-LSCQ-OH) is 59%. With H-SCQLYQR-OH, the inhibition in experiment [3] was 54%. Take `CC(C)C[C@H](NC(=O)[C@@H](CCC(N)=O)NC(=O)[C@H](CS)NC(=O)[C@H](CO)NC(=O)[C@@H](N)CC(C)C)C(=O)N[C@@H](Cc1ccc(O)cc1)C(=O)N[C@@H](CCC(N)=O)C(=O)N[C@@H](CCCNC(=N)N)C(=O)O` (H-LSC[dQ]LYQR-OH): the viability at 10 µM in the experiment with 2008 [5] is less than 50%; in the experiment with A2780, less than 50%; in experiment [6], 25%; in experiment [7], 25%.

For the origin of these results see ChEMBL document CHEMBL3124918, “Optimization of peptides that target human thymidylate synthase to inhibit ovarian cancer cell growth” (2014).
